Assay results: ChEMBL document CHEMBL1671778, “Synthesis and serotonin transporter activity of 1,3-bis(aryl)-2-nitro-1-propenes as a new class of anticancer agents” (Bioorg Med Chem, 2011)
The source made the active and inactive calls. The rule behind the calls is not given here.

What was measured:
[1] = tested on: SH-SY5Y; assay: Cytotoxicity against human SH-SY5Y cells expressing human SERT assessed as decrease in cell viability after 48 hrs neutral red dye assay; format: functional, cell-based
[2] = biological target: T1, Sodium-dependent serotonin transporter (Homo sapiens, UniProt P31645); assay: Inhibition of [3H]-serotonin reuptake at human SERT expressed in HEK293 cells after 15 to 20 mins by fluorescence neurotransmitter transporter assay; format: cell-based
Target sequence in this assay (P31645 whole entry): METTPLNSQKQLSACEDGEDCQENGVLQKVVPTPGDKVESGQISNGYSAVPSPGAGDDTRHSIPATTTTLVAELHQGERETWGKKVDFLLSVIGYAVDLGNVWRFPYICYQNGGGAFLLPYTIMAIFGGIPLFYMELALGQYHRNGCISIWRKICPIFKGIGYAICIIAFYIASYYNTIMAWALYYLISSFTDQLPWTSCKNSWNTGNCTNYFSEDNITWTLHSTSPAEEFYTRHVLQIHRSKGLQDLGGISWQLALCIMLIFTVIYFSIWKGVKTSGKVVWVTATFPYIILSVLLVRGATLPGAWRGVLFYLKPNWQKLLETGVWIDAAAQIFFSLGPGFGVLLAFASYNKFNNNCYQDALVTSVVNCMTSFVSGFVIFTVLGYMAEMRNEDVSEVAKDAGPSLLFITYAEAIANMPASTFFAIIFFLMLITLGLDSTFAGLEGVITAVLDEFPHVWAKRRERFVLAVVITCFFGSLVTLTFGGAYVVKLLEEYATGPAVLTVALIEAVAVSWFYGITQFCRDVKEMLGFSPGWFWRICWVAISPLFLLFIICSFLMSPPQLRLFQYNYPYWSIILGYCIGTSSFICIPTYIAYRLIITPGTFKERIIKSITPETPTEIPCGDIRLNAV

[3] = tested on: HEK293; assay: Cytotoxicity against human HEK293 cells expressing human SERT assessed as decrease in cell viability after 48 hrs neutral red dye assay; format: functional, cell-based; conditions: HEK293, 48 h
Outline: (§1)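 5x10^4 cells/well grown to sub-confluence (24-36 h), then exposed to compound 48 h. Neutral red dye 3+1 h, solubilised in 50% ethanol/1% acetic acid, absorbance 540 nm (690 nm background). Viability as percent of vehicle-treated cells; pEC50 by non-linear sigmoidal regression over 4 concentrations, triplicate on two independent days. Controls 30 mM sodium azide, 2% Triton-X. HEK293-hSERT cells kept in Geneticin, used up to 30 passages.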

[4] = tested on: DG-75; assay: Cytotoxicity against human chemoresistant DG75 cells expressing SERT assessed as decrease in cell viability 10 or 50 uM after 72 hrs Alamar blue assay; format: functional, cell-based; conditions: DG-75, 72 h
Outline: (§2)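 1-5x10^4 cells/200 µl given 10 or 50 µM for 24 h (MUTU-I, MDA-MB231, PBMC) or […]. Alamar Blue at 37 °C in the dark 4-6 h, then fluorescence read with 544/590 nm. Media-only background subtracted; untreated cells set as 100% viability. Mean of six points (triplicate, two independent days). PBMCs from a healthy donor, isolated by ficoll density separation.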

[5] = tested on: HEK293; assay: Cytotoxicity against human HEK293 cells assessed as decrease in cell viability after 48 hrs neutral red dye assay; format: functional, cell-based; conditions: HEK293, 48 h; outline: as §1
[6] = tested on: DG-75; assay: Antiproliferative activity against human DG75 cells after 24 hrs Alamar blue assay; format: functional, cell-based; conditions: DG-75, 24 h
Outline: (§3)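 Alamar Blue viability: 1-5x10^4 cells/well treated 24 h, then Alamar Blue (pre-warmed) 4-6 h at 37 °C in the dark. Fluorescence read at 590 nm (excitation 544 nm), background of medium plus dye subtracted, untreated cells = 100% viability. Miconazole 10 µM as cell-death control. Range 1 µM-1 mM, triplicate on two independent days. pEC50 from non-linear sigmoidal regression.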

[7] = Antiproliferative activity against human chemosensitive MUTU-I cells after 24 hrs Alamar blue assay; format: functional, cell-based; outline: as §3
[8] = tested on: SH-SY5Y; assay: Antiproliferative activity against human SH-SY5Y cells after 24 hrs Alamar blue assay; format: functional, cell-based; outline: as §3
[9] = biological target: T1, Sodium-dependent serotonin transporter; conditions: HEK293, at 100 µM
Target sequence in this assay (P31645 whole entry, looked up): as the sequence (P31645 whole entry) above

[10] = biological target: Tubulin (Homo sapiens) (UniProt P68371+Q9H4B7+P0DPH7+P68366+Q13509+Q71U36+P04350+Q3ZCM7+P07437+P68363+Q9BQE3+Q6PEY2+Q13885+Q9BVA1+Q9BUF5); assay: Inhibition of tubulin polymerisation in human chemosensitive MUTU-I cells after 30 mins; format: cell-based
[11] = tested on: MUTU-I; assay: Induction of apoptosis in human chemosensitive MUTU-I cells assessed as accumulation at G2/M phase after 2 to 8 hrs by propidium iodide FACS analysis relative to taxol; format: functional, cell-based
Outline: (§4)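 750,000 MUTU-I cells per sample treated for the stated time, then harvested (300 ×g, 5 min), washed in ice-cold PBS and fixed overnight at 4 °C in 70% ethanol. Stained with RNase A and propidium iodide, 30 min at 37 °C in the dark. Flow cytometry counted 10,000 gated cells for cell-cycle phases. Taxol 10 µM as positive control.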

[12] = tested on: MUTU-I; assay: Induction of apoptosis in human chemosensitive MUTU-I cells assessed as chromatin condensation and membrane bledding at 10 uM after 8 hrs; format: functional, cell-based
Outline: (§5)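 Cells at 3x10^5 cells/mL exposed for 4 h or 8 h. 150 µl aliquots were cytocentrifuged onto slides (500 ×g, 2 min), air-dried, methanol-fixed, and stained with eosin Y and methylene blue. Morphology was examined by light microscopy at 60x.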

[13] = biological target: T1, Sodium-dependent serotonin transporter; conditions: HEK293, at 1 µM
Target sequence in this assay (P31645 whole entry, looked up): as the sequence (P31645 whole entry) above

[14] = tested on: MUTU-I; assay: Induction of apoptosis in human chemosensitive MUTU-I cells assessed as induction of PARP cleavage at 10 uM after 8 hrs; format: functional, cell-based
Outline: (§6)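 PARP cleavage by Western blot: 5x10^6 cells pelleted (500 ×g, 5 min), washed, and lysed in Laemmli buffer with protease inhibitors. Lysates run on 8% SDS-PAGE, transferred to PVDF, and probed with anti-PARP detecting full-length 113 kDa and cleaved 85 kDa forms. HRP secondary antibody, chemiluminescence detection.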

[15] = biological target: T2, Tyrosine-protein phosphatase non-receptor type 1 (Homo sapiens) (UniProt P18031); assay: Inhibition of human recombinant PTP1B in chemosensitive MUTU-I cells after 30 mins; format: cell-based
T2 sequence (whole entry): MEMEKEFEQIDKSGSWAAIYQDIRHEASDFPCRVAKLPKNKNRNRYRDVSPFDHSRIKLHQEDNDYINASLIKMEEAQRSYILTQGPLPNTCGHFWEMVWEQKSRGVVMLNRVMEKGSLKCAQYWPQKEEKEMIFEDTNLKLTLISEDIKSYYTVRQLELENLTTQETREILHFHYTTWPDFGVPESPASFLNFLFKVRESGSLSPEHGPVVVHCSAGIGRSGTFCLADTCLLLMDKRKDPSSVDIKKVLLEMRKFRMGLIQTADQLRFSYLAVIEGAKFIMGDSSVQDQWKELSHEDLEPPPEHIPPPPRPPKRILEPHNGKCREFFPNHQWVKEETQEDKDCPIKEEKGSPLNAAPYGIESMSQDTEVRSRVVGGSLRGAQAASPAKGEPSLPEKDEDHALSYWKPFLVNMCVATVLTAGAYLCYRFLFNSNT
Outline: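 Recombinant PTP1B expressed in E. coli, incubated with compound and a phosphopeptide substrate for 30 min at 30 °C. Released phosphate detected by malachite green at 620 nm and quantified against a phosphate standard curve. Suramin as positive control.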

[16] = Induction of apoptosis in human chemosensitive MUTU-I cells assessed as accumulation at pre-G1 phase at 10 uM by propidium iodide FACS analysis; format: functional; outline: as §4
[17] = tested on: MUTU-I; assay: Induction of apoptosis in human chemosensitive MUTU-I cells assessed as caspase 3/7 activation at 10 uM after 4 hrs; format: functional, cell-based
[18] = tested on: MUTU-I; assay: Induction of apoptosis in human chemosensitive MUTU-I cells assessed as chromatin condensation and membrane bledding at 10 uM after 4 hrs; format: functional, cell-based; outline: as §5
[19] = tested on: MUTU-I; assay: Induction of apoptosis in human chemosensitive MUTU-I cells assessed as caspase 3/7 activation at 10 uM after 5 hrs; format: functional, cell-based
Outline: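 Caspase 3/7 activity by homogeneous fluorogenic kit: 0.5x10^5 cells exposed to compound (10 µM) for 5 h, then 100 µl Z-DEVD-R110 substrate added. After 2 h, cleaved substrate measured at 521 nm (excitation 499 nm).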

[20] = tested on: MUTU-I; assay: Induction of apoptosis in human chemosensitive MUTU-I cells assessed as induction of PARP cleavage at 10 uM after 4 hrs; format: functional, cell-based; outline: as §6
[21] = tested on: PBMC; assay: Cytotoxicity against human PBMC cells assessed as decrease in cell viability 10 or 50 uM after 24 hrs Alamar blue assay; format: cell-based; outline: as §2

| Compound | EC50 [1] [µM] | EC50 [3] [µM] | EC50 [4] [µM] | EC50 [5] [µM] | EC50 [6] [µM] | EC50 [7] [µM] | EC50 [8] [µM] | inhibition [9] [%] | inhibition [13] [%] | also measured |
| --- | --- | --- | --- | --- | --- | --- | --- | --- | --- | --- |
| CC(N)Cc1ccc2c(c1)OCO2 (stereo not given) [TENAMFETAMINE] | > 10000 | 631 | 2000 | 316 | – | – | – | – | – | IC50 [2]: 0.9 µM |
| OC(Cc1ccc2c(c1)OCO2)Cc1ccc2c(c1)OCO2 | – | – | – | – | 126 | 39.8 | 158 | – | – | – |
| CSc1ccc(/C=C(/Cc2ccc(SC)cc2)[N+](=O)[O-])cc1 | – | – | – | – | 39.8 | 3.16 | 20 | 18 | 25 | inhibition [10]: inactive; Activity [11]: Active; Activity [12]: Active; Activity [14]: Active; inhibition [15]: inactive; Activity [16]: 50%; Activity [17]: Active; Activity [18]: Active; Activity [19]: Active; Activity [20]: Active |
| COc1ccc(CC(Cc2ccc(OC)cc2)NC=O)cc1 | > 10000 | 3980 | 1580 | 31.6 | 200 | 200 | 316 | 18 | 8 | – |
| CSc1ccc(C/C(=C/c2ccc(Cl)cc2)[N+](=O)[O-])cc1 | – | – | – | – | 7.94 | 3.16 | 20 | – | – | – |
| NC(Cc1ccc2c(c1)OCO2)Cc1ccc2c(c1)OCO2 | 31.6 | 31.6 | 15.8 | 25.1 | 251 | 50.1 | 31.6 | 77 | 44 | IC50 [2]: 1.6 µM |
| O=C(Cc1ccc2c(c1)OCO2)Cc1ccc2c(c1)OCO2 | > 10000 | 5010 | 3160 | 1260 | 158 | 100 | 251 | – | – | – |
| O=CNC(Cc1ccc2c(c1)OCO2)Cc1ccc2c(c1)OCO2 | > 10000 | 1580 | 15.8 | > 10000 | 158 | 63.1 | 224 | 55 | 18 | – |
| CSc1ccc(CC(C)N)cc1 (stereo not given) [4-METHYLTHIOAMPHETAMINE] | 631 | 25.1 | 316 | 20 | – | – | – | – | – | IC50 [2]: 0.2 µM |
| NC(Cc1ccc(Cl)cc1)Cc1ccc(Cl)cc1 | – | – | – | – | 25.1 | 0.158 | 5.01 | – | – | Activity [21]: Toxic |
| O=[N+]([O-])/C(=C\c1ccc(Cl)cc1)Cc1ccc(Cl)cc1 | – | – | – | – | 12.6 | 1 | 2.51 | 23 | 0 | inhibition [10]: inactive; Activity [11]: Active; Activity [12]: Active; Activity [14]: Active; inhibition [15]: inactive; Activity [16]: 41%; Activity [17]: Active; Activity [18]: Active; Activity [19]: Active; Activity [20]: Active |
